In ChEMBL document CHEMBL1649400, “Synthesis and antitumor activity of ureas containing pyrimidinyl group” (Eur J Med Chem, 2011):

Tests used:
Format in all cases: functional, cell-based
MGC-803 = assay: Cytotoxicity against human MGC803 cells after 3 days by MTT assay; details: MGC-803, 72 h
Method in brief: (§1)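 Cells grown in RPMI 1640 with 10% fetal calf serum were plated from suspension and held 12 h at 37 °C, 5% CO2. Test sample was then added and cells were cultured 3 days at 37 °C. MTT was added for 4 h at 37 °C, supernatant removed, formazan dissolved in DMSO, absorbance read at 570 nm. IC50 = concentration giving 50% growth inhibition versus untreated control.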

KB = assay: Cytotoxicity against human KB cells after 3 days by MTT assay; details: 72 h; method in brief: as §1
[1] = Cytotoxicity against human CNE2 cells after 3 days by MTT assay; details: CNE-2, 72 h; method in brief: as §1
MCF7 = assay: Cytotoxicity against human MCF7 cells after 3 days by MTT assay; details: MCF7, 72 h; method in brief: as §1

SMILES | IC50 (MGC-803) [µM] | IC50 (KB) [µM] | IC50 [1] [µM] | IC50 (MCF7) [µM]
Cc1cc(C)nc(Oc2ccc(NC(=O)Nc3ccc(Cl)cc3)cc2)n1 | > 50 | 25.4 | 20.4 | > 50
Cc1cc(C)nc(Sc2ccc(NC(=O)Nc3ccccc3)cc2)n1 | 40.1 | 25.7 | 22 | > 50
Cc1cccc(NC(=O)Nc2ccc(Sc3nc(C)cc(C)n3)cc2)c1 | 25.3 | 47.8 | > 50 | 37
O=c1[nH]cc(F)c(=O)[nH]1 [FLUOROURACIL] | 12.6 | 11.9 | 13.1 | 15.2
Cc1cc(C)nc(Sc2ccc(NC(=O)Nc3ccc(Cl)cc3)cc2)n1 | 26.1 | 10.2 | 13.5 | 35.3
Cc1cccc(NC(=O)Nc2ccc(Oc3nc(C)cc(C)n3)cc2)c1 | – | > 50 | – | –
Cc1cc(C)nc(Sc2ccc(NC(=O)Nc3ccc(OC(F)(F)F)cc3)cc2)n1 | 13.8 | 20 | 22.8 | 41.7
COc1ccc(NC(=O)Nc2ccc(Cl)cc2)cc1 | – | > 50 | > 50 | > 50
Cc1cc(C)nc(Oc2ccc(NC(=O)Nc3ccccc3)cc2)n1 | – | > 50 | – | –
Cc1cc(C)nc(Sc2ccc(NC(=O)Nc3ccc(Cl)cc3Cl)cc2)n1 | > 50 | 15.5 | 23.2 | > 50
Cc1cc(C)nc(Sc2ccc(NC(=O)Nc3ccc(F)cc3)cc2)n1 | > 50 | 32.1 | 34.1 | > 50
Cc1cc(C)nc(Oc2ccc(NC(=O)Nc3ccc(Cl)cc3Cl)cc2)n1 | 35.4 | 31.8 | 38.9 | 47.8
Cc1cc(C)nc(Oc2ccc(NC(=O)Nc3ccc(OC(F)(F)F)cc3)cc2)n1 | > 50 | 28.9 | 30.8 | > 50
Cc1cc(C)nc(Oc2ccc(NC(=O)Nc3ccc(F)cc3)cc2)n1 | > 50 | 48.4 | 46.9 | > 50
COc1ccc(NC(=O)Nc2ccc(Cl)cc2Cl)cc1 | > 50 | > 50 | > 50 | > 50
